Test results taken from ChEMBL document CHEMBL1133006, “Synthesis and evaluation of several new (2-chloroethyl)nitrosocarbamates as potential anticancer agents” (J Med Chem, 2000).
Values after ≈ are worked out from the molar mass of the structure shown.

Assays:
[1] = test system: NCI-H23; assay: In vitro cytotoxicity was evaluated against lung NCI-H23 cells; format: functional, cell-based; conditions: Homo sapiens
Summary of the method: (§1)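 Cells dispersed with trypsin/EDTA, suspended at 5 × 10⁴/mL and seeded in 96-well plates. Compounds dissolved in 100% DMSO, diluted in complete medium and added in 100-µL samples, eight replicate wells per concentration. Controls were mock, vehicle (DMSO in medium) and doxorubicin 200 µM. Incubation 72 h, read by XTT or neutral red uptake, IC₅₀ calculated in µM.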

[2] = test system: SNB-7; assay: In vitro cytotoxicity was evaluated againstCNS SNB-7 cells; format: functional, cell-based; conditions: Homo sapiens; summary of the method: as §1
[3] = test system: SK-MEL-28; assay: In vitro cytotoxicity was evaluated against melanoma SK-MEL-28 cells; […]; format: functional, cell-based; conditions: Homo sapiens; summary of the method: as §1
[4] = test system: DLD-1 (Homo sapiens); assay: In vitro cytotoxicity was evaluated against colon DLD-1 cells
[5] = test system: CAKI-1 (Homo sapiens); assay: In vitro cytotoxicity was evaluated against renal CAKI-1 cells; […]
[6] = species: Mus sp.; assay: Difference in the median of times poststaging for tumors of the treated (T) groups to double in mass twice compared to the median of the control (C) group; format: functional
Summary of the method: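 M5076 sarcoma, 5 × 10⁶ cells implanted sc in B6C3F₁ mice (implantation = day 0). Compound given ip on days 10-14 at optimal dosage (≤LD10). T-C is the difference in median time after staging for treated versus control tumors to double in mass twice, in days.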

[7] = test system: Mus sp.; assay: Antitumor activity against subcutaneously implanted M5076 murine sarcoma in B6C3F1 mice (5x10E6) at 12.5 mg/kg on day 10 to 14, expressed tumor-free surv/total; 0/5; format: functional; conditions: route subcutaneous
Summary of the method: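 B6C3F1 mice got 5 × 10⁶ M5076 sarcoma cells sc (implant day = day 0). Drug was given ip at 12.5 mg/kg/dose on days 10-14, 5 mice per group. Tumor-free survivors/total were recorded. T-C was the difference in median time after staging for tumors to double in mass twice, treated versus control.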

[8] = test system: P388; assay: Antitumor activity was measured by % increase in life span (ILS) of CD2F1 mice implanted with P388 murine leukemia cell at a dose of 25 mg/kg; format: functional, Mus sp.; conditions: Mus musculus
[9] = test system: P388; assay: Antitumor activity measured by % increase in life span (ILS) of CD2F1 mice implanted with murine leukemia cells expressed as net log cell kill; format: functional, Mus sp.
[10] = test system: P388; assay: Antitumor activity against intraperitoneally implanted P388 murine leukemia in CD2F1 mice with 10E6 at 25 mg/kg on day 1, expressed tumor-free surv/total;0/5; format: functional, Mus sp.; conditions: route intraperitoneal
[11] = test system: SNB-7; assay: In vitro cytotoxicity was evaluated againstCNS SNB-7 cells; 3 x 10E1; format: functional, cell-based; conditions: Homo sapiens; summary of the method: as §1
[12] = test system: DLD-1 (Homo sapiens); assay: In vitro cytotoxicity was evaluated against colon DLD-1 cells; 2 x 10E1
[13] = test system: CAKI-1 (Homo sapiens); assay: In vitro cytotoxicity was evaluated against renal CAKI-1 cells; 2 x 10E1
[14] = test system: SK-MEL-28 (Homo sapiens); assay: In vitro cytotoxicity was evaluated against melanoma SK-MEL-28 cells; 1 x 10e1; 1 x 10E1
[15] = test system: DLD-1; assay: In vitro cytotoxicity was evaluated against colon DLD-1 cells; 4 x 10E1; format: functional, cell-based; conditions: Homo sapiens; summary of the method: as §1
[16] = test system: CAKI-1 (Homo sapiens); assay: In vitro cytotoxicity was evaluated against renal CAKI-1 cells
[17] = test system: SK-MEL-28 (Homo sapiens); assay: In vitro cytotoxicity was evaluated against melanoma SK-MEL-28 cells; 3 x 10E1
[18] = test system: NCI-H23; assay: In vitro cytotoxicity was evaluated against lung NCI-H23 cells; 1 x 10E1; format: functional, cell-based; conditions: Homo sapiens; summary of the method: as §1
[19] = test system: DLD-1 (Homo sapiens); assay: In vitro cytotoxicity was evaluated against colon DLD-1 cells; 1 x 10E1
[20] = test system: CAKI-1 (Homo sapiens); assay: In vitro cytotoxicity was evaluated against renal CAKI-1 cells; 3 x 10E1
[21] = test system: SK-MEL-28 (Homo sapiens); assay: In vitro cytotoxicity was evaluated against melanoma SK-MEL-28 cells; 2 x 10E1
[22] = test system: NCI-H23; assay: In vitro cytotoxicity was evaluated against lung NCI-H23 cells; 3 x 10E1; format: functional, cell-based; conditions: Homo sapiens; summary of the method: as §1
[23] = test system: DLD-1 (Homo sapiens); assay: In vitro cytotoxicity was evaluated against colon DLD-1 cells; 3 x 10E1
[24] = test system: SK-MEL-28 (Homo sapiens); assay: In vitro cytotoxicity was evaluated against melanoma SK-MEL-28 cells
[25] = test system: CAKI-1; assay: In vitro cytotoxicity was evaluated against renal CAKI-1 cells; 3 x 10E1; format: functional, cell-based; conditions: Homo sapiens; summary of the method: as §1
[26] = test system: DLD-1; assay: In vitro cytotoxicity was evaluated against colon DLD-1 cells; 2 x 10E1; format: functional, cell-based; conditions: Homo sapiens; summary of the method: as §1
[27] = test system: SK-MEL-28; assay: In vitro cytotoxicity was evaluated against melanoma SK-MEL-28 cells; 1 x 10E1; format: functional, cell-based; conditions: Homo sapiens; summary of the method: as §1
[28] = test system: SNB-7; assay: In vitro cytotoxicity was evaluated againstCNS SNB-7 cells; 1 x 10E1; format: functional, cell-based; conditions: Homo sapiens; summary of the method: as §1

Question: Which results are given for `O=NN(CCCl)C(=O)OCc1ccccc1[N+](=O)[O-]`?
Answer: IC50 [1]: 3 µg/mL (≈ 10.4 µM); IC50 [2]: 1 µg/mL (≈ 3.48 µM); IC50 [3]: 40 µg/mL (≈ 139 µM); IC50 [4]: 6 µg/mL; IC50 [5]: 40 µg/mL (≈ 139 µM)

Question: For `CC(=O)Oc1ccc(COC(=O)N(CCCl)N=O)cc1`, which T-C [6] is on record?
Answer: Its T-C is 3.

Question: And the Survivial / total [7]?
Answer: The Survivial / total was 0.

Question: What about the IC50 [1] of the same molecule?
Answer: Its IC50 is 6 µg/mL (≈ 20 µM).

Question: What about the ILS at 25 mg/kg [8] of the same molecule?
Answer: Its ILS at 25 mg/kg is 4%.

Question: And the “Net log cell kill” value [9]?
Answer: Its value is -0.3.

Question: What about the Survivial / total [10] of the same molecule?
Answer: The Survivial / total was 0.

Question: What about the IC50 [11] of the same molecule?
Answer: The IC50 was 30 µg/mL (≈ 99.8 µM).

Question: And the IC50 [12]?
Answer: The IC50 was 20 µg/mL (≈ 66.5 µM).

Question: And the IC50 [13]?
Answer: Its IC50 is 20 µg/mL (≈ 66.5 µM).

Question: What about the IC50 [14] of the same molecule?
Answer: The IC50 was 10 µg/mL (≈ 33.3 µM).

Question: What does the source list for `O=NN(CCCl)C(=O)Oc1cncnc1`?
Answer: IC50 [15]: 40 µg/mL (≈ 173 µM); IC50 [1]: 2 µg/mL (≈ 8.67 µM); IC50 [2]: 6 µg/mL (≈ 26 µM); IC50 [16]: 6 µg/mL; IC50 [17]: 30 µg/mL (≈ 130 µM)

Question: Which results are given for `CC(=O)Oc1ccccc1COC(=O)N(CCCl)N=O`?
Answer: IC50 [2]: 6 µg/mL (≈ 20 µM); IC50 [18]: 10 µg/mL; IC50 [19]: 10 µg/mL (≈ 33.3 µM); IC50 [20]: 30 µg/mL (≈ 99.8 µM); IC50 [21]: 20 µg/mL (≈ 66.5 µM)

Question: `O=NN(CCCl)C(=O)Oc1cccnc1` was tested. Which IC50 [22] did it give?
Answer: Its IC50 is greater than 30 µg/mL.

Question: And the IC50 [11]?
Answer: The IC50 was greater than 30 µg/mL.

Question: What about the IC50 [23] of the same molecule?
Answer: The IC50 was greater than 30 µg/mL.

Question: And the IC50 [20]?
Answer: The IC50 was greater than 30 µg/mL.

Question: And the IC50 [17]?
Answer: Its IC50 is greater than 30 µg/mL.

Question: `O=NN(CCCl)C(=O)OCc1ccc([N+](=O)[O-])cc1` was tested. Which IC50 [1] did it give?
Answer: The IC50 was 1 µg/mL (≈ 3.48 µM).

Question: And the IC50 [2]?
Answer: Its IC50 is 1 µg/mL (≈ 3.48 µM).

Question: And the IC50 [4]?
Answer: Its IC50 is 5 µg/mL.

Question: And the IC50 [16]?
Answer: Its IC50 is 3 µg/mL.

Question: And the IC50 [24]?
Answer: Its IC50 is 1 µg/mL.

Question: `CC(=O)OCC1OC(OC(=O)N(CCCl)N=O)C(OC(C)=O)C(OC(C)=O)C1OC(C)=O` (stereo not given) was tested. Which IC50 [25] did it give?
Answer: The IC50 was greater than 30 µg/mL.

Question: And the IC50 [26]?
Answer: The IC50 was 20 µg/mL (≈ 41.4 µM).

Question: What about the IC50 [1] of the same molecule?
Answer: Its IC50 is 3 µg/mL (≈ 6.21 µM).

Question: And the IC50 [27]?
Answer: Its IC50 is 10 µg/mL (≈ 20.7 µM).

Question: And the IC50 [28]?
Answer: Its IC50 is 10 µg/mL.

Question: Which results are given for `Nc1ccn([C@@H]2O[C@H](CO)[C@@H](O)[C@@H]2O)c(=O)n1` [CYTARABINE]?
Answer: IC50 ([28]; read-out: IC50): 1000 nM; IC50 ([18]; read-out: IC50): 1000 nM; IC50 [4]: > 5000 nM; IC50 [16]: > 5000 nM; IC50 [24]: 1000 nM
